According to ChEMBL document CHEMBL4049421, “Design, Synthesis, and Pharmacological Characterization of N-(4-(2 (6,7-Dimethoxy-3,4-dihydroisoquinolin-2(1H)yl)ethyl)phenyl)quinazolin-4-amine Derivatives: Novel Inhibitors Reversing P-Glycoprotein-Mediated Multidrug Resistance” (J Med Chem, 2017):
Activity calls are given as the source filed them. The calls are words filed in the database; no cut-off is given here.

Assays:
[1] = Cytotoxicity against human K562 cells assessed as cell viability at 1.0 uM after 48 hrs by MTT assay (reference value: >99%); type: cell-based; conditions: read-out: Activity
[2] = species: Homo sapiens; assay: Inhibition of P-gp in human K562/A02 cells assessed as potentiation of doxorubicin-induced cytotoxicity by measuring fold reduction in doxorubicin IC50 at 1.0 uM after 48 hrs by MTT assay relative to doxorubicin alone; type: cell-based
In short: (§1)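 K562/A02 cells (1×10^4 cells per well) were exposed to a DOX concentration series, alone or with modulator at 1.0 μM, for 48 h. Viability was read by MTT at 490 nm. Reversal fold = DOX IC50 without inhibitor / DOX IC50 with inhibitor, mean ± SD of three tests.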

[3] = tested on: K562; assay: Cytotoxicity against human K562 cells assessed as suppression of cell viability after 48 hrs by MTT assay; type: cell-based; conditions: K562, 48 h
In short: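 MTT assay on HUVEC, K562 or K562/A02 cells seeded at 1×10^4 cells per well, using serial compound concentrations. Formazan was dissolved in DMSO and read at 490 nm. IC50 was obtained from log dose–response curves, mean ± SD of three independent tests.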

[4] = Inhibition of P-gp in human K562/A02 cells assessed as potentiation of doxorubicin-induced cytotoxicity by measuring fold reduction in doxorubicin IC50 after 48 hrs by MTT assay relative to doxorubicin alone; type: cell-based; conditions: K562/A02, 48 h; in short: as §1
[5] = Selective index, ratio of IC50 for human K562/A02 cells to EC50 for inhibition of P-gp in human K562/A02 cells assessed as potentiation of doxorubicin-induced cytotoxicity
In short: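 Reversal EC50 is the modulator concentration that halves the DOX IC50 in K562/A02 cells, from % DOX IC50 plotted against log modulator concentration. The index divides the MTT IC50 in K562, K562/A02 or HUVEC cells by this EC50.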

[6] = species: Homo sapiens; assay: Inhibition of P-gp in human K562/A02 cells assessed as potentiation of paclitaxel-induced cytotoxicity at 1.0 uM after 48 hrs by MTT assay; type: cell-based
In short: (§2)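 K562/A02 cells were exposed for 48 h to DNR, PTX, VLB or CTX at 0, 0.313–20 μM, with or without modulator at 1.0 μM. Viability was measured by MTT at 490 nm, mean ± SD of three independent tests.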

[7] = species: Homo sapiens; assay: Inhibition of P-gp in human K562/A02 cells assessed as potentiation of vinblastine-induced cytotoxicity at 1.0 uM after 48 hrs by MTT assay; type: cell-based; in short: as §2
[8] = species: Homo sapiens; assay: Inhibition of P-gp in human K562/A02 cells assessed as potentiation of daunorubicin-induced cytotoxicity at 1.0 uM after 48 hrs by MTT assay; type: cell-based; in short: as §2
[9] = species: Homo sapiens; assay: Inhibition of P-gp in human K562/A02 cells assessed as potentiation of doxorubicin-induced cytotoxicity at 1 uM preincubated for 24 hrs followed by compound washout for 24 hrs and subsequent doxorubicin addition measured after 48 hrs by MTT assay; type: cell-based
In short: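 K562/A02 cells (1×10^4 cells per well) were preincubated 24 h with modulator (1.0 μM or 5.0 μM) or PBS. Cells were washed 0 or 3 times with medium and held for 0, 6, 12 or 24 h. A DOX concentration series was then added for 48 h, and viability was read by MTT. Triplicate determinations.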

[10] = species: Homo sapiens; assay: Inhibition of P-gp in human K562/A02 cells assessed as accumulation of doxorubicin at 0.1 uM to 5.0 uM after 150 mins by fluorescence spectrophotometric analysis; type: cell-based
In short: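 K562/A02 cells (4×10^5) were incubated 150 min at 37 °C with 20.0 μM DOX plus modulator at various concentrations, with 0.1% DMSO as negative control. Cells were washed with cold PBS and lysed in HCl/Triton X-100/isopropanol. DOX fluorescence was read at ex 460 / em 587 nm. Mean ± SD, n = 3.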

[11] = species: Homo sapiens; assay: Inhibition of P-gp mediated efflux in human K562/A02 cells assessed as intracellular Rh123 accumulation at 1.0 uM measure up to 90 mins by flow cytometric analysis; type: cell-based
In short: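 K562/A02 cells were loaded with 5 μM Rh123 for 90 min at 37 °C and washed three times. They were then incubated with or without modulator at 37 °C for 5, 10, 25, 30, 60 and 90 min. Retained Rh123 MFI per 10000 cells was measured by flow cytometry. 0.1% DMSO negative control, n = 3.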

[12] = tested on: K562/A02; assay: Effect on ABCB1 expression in human K562/A02 cells at 0.1 uM to 2.0 uM after 72 hrs by Western blot analysis; type: functional, cell-based
In short: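 K562/A02 cells were treated 72 h with compound at 0.1, 0.5 or 2.0 μM and lysed in RIPA/PMSF. Lysate (100 μg) was run on gradient SDS-PAGE and probed with anti-ABCB1, with β-tubulin loading control and ECL detection. Expression is given as the ABCB1/β-tubulin band-intensity ratio.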

[13] = Inhibition of CYP3A4 in rat liver microsomes assessed as decrease in 6beta-OH testosterone levels at 40 uM using testosterone as substrate by HPLC analysis; type: ADME
In short: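 Rat liver microsomes, prepared by differential centrifugation, were incubated with testosterone in the absence or presence of compound at 2.5, 5.0, 10.0, 20.0 and 40.0 μM. The 6β-OH testosterone product was quantified by C18 reverse-phase gradient HPLC at 254 nm. Ketoconazole served as positive control. n = 3.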

[14] = Elimination half life in Sprague-Dawley rat plasma at 10 mg/kg, po by LC-MS/MS analysis; type: ADME, organism-based; conditions: read-out: beta t1/2 (converted)
In short: (§3)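 Male Sprague-Dawley rats, n = 3 per group, given drug in Tween-80/ethanol/saline (5:10:85, v/v) at 10 mg/kg p.o. or 5 mg/kg i.v. Retro-orbital blood was taken at 5 min to 24 h, and plasma separated at 900g. Samples were spiked with internal standard, methanol-precipitated and quantified by LC-MS/MS. F = (AUCpo/AUCiv)×(dose iv/dose po)×100%.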

[15] = Cmax in Sprague-Dawley rat at 10 mg/kg, po measured after 24 hrs by LC-MS/MS analysis; type: ADME, organism-based; parameters: dose 10 mg/kg, route oral; conditions: in vivo; in short: as §3
[16] = Oral bioavailability in Sprague-Dawley rat plasma at 10 mg/kg measured after 24 hrs by LC-MS/MS analysis; type: ADME, organism-based; in short: as §3
[17] = tested on: Rattus norvegicus; assay: Effect on half life of doxorubicin in Sprague-Dawley rat at 5 mg/kg, iv co-administered with doxorubicin measured after 8 hrs by LC-MS/MS analysis; type: ADME, organism-based; conditions: in vivo
In short: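 Male SD rats received DOX 10 mg/kg i.v. alone or with modulator 5 mg/kg i.v. Orbital blood was taken at 5 min to 8 h. Plasma DOX was measured by LC-MS/MS with DNR (0.5 μg/mL) as internal standard. Mean ± SD, n = 3.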

inhibition (INH) [13]: Not Active
half-life [14]: 6.2 h
Cmax [15]: 761 ng/mL
bioavailability [16]: 95.3%
SMILES: COc1cc2c(cc1OC)CN(CCc1ccc(Nc3nc(-c4ccncc4)nc4ccccc34)cc1)CC2
viability at 48 h, 1 µM [1]: 96.5%
fold change (FC) [2]: 30.9
IC50 [3]: 4 µM
EC50 [4]: 0.0579 µM
Ratio IC50/EC50 [5]: 241.6
inhibition [6]: Active
inhibition [7]: Active
inhibition [8]: Active
inhibition [9]: Active
inhibition [10]: Active
inhibition [11]: Active
Activity [12]: inactive
Activity [17]: Non-Toxic
